Bioassay records (PubChem BioAssay)
The list is not random: actives were taken first. Their share in the collection is about 5.8%.
T cruzi growth-1: inhibitors of T. cruzi proliferation | T. cruzi beta-gal in NIH3T3, GalScreen luminescence, 90 h | inhibition, % at 8.34 µM | hit rate 5.9% among 77,000 | AID 624255;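 active = mean inhibition above about 93%, with at least 55% of replicates each passing it, limit read from the data, passing the limit was not always enough; inconclusive = only one of those two conditions holds; inactive = neither condition holds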
IDH1 R132H inh: IDH1 R132H (human) inhibition; IDH1 R132H reductase, diaphorase/resazurin fluorescence, 60 min; hit rate 0.18% among 70,000; AID 624101; inhibition, % at 10 µM; O75874; in the data active = inhibition above about 34%; inconclusive = no clear call, values can overlap the other calls; inactive = below about 11%;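 note: 0% = DMSO and 100% = no enzyme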
Pf Dd2 inh: blocks growth of Plasmodium falciparum Dd2 parasites; P. falciparum Dd2 growth, SYBR Green, 72 h; stronger effect = lower value; activity change, % at 10 µM; hit rate 2.3% among 94,000; AID 1159554; in the data active = activity change below about -80%; inconclusive = no clear call, values can overlap the other calls
GASC1 inh: inhibitors of human demethylase GASC-1 KDM4C. hit rate 0.15% among 96,000. GST-KDM4C 2-372, H3K9me3 peptide, LANCE TR-FRET. inhibition, % at 12.5 µM;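 active = mean replicate inhibition above about 25%, with at least 55% of replicates also reaching it, limit read from the data, passing the limit was not always enough; inconclusive = only one of those two conditions met; inactive = neither condition met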
Target sequence (Q9H3R0 2-372 limits assumed): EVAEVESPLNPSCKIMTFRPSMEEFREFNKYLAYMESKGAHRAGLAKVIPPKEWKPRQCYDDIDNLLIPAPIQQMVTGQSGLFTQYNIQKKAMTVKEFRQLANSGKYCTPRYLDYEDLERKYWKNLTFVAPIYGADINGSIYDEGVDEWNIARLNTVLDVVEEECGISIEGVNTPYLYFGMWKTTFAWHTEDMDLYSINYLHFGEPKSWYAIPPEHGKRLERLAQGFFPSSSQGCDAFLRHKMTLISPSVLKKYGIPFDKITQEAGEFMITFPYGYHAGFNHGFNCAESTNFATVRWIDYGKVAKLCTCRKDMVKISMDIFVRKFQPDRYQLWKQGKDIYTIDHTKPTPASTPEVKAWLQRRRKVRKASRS
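material = GST-tagged GASC-1 (JMJD2C) catalytic fragment, aa 2-372 | amount = enzyme final amount 10 nM | medium = HEPES buffer, pH 7.5, plus ascorbate | also added = H3K9me3 peptide substrate, Fe(II), 2-oxoglutarate | dosing = single dose | times = 30 min demethylation and 1 h detection at room temperature | detection = LANCE TR-FRET | read-out basis = Fall in 671/618 emission ratio as inhibition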
T cruzi growth-2: Trypanosoma cruzi proliferation inhibition; AID 651739; shares compounds with T cruzi growth-1; inhibition, % at 8.35 µM; T. cruzi beta-gal in NIH3T3, GalScreen luminescence, 90 h; hit rate 72% among 5,600;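 active = mean replicate inhibition above about 95% and at least 55% of replicates individually reaching it, limit read from the data; inconclusive = only one of the two criteria is met; inactive = neither criterion is met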
T cruzi growth-3: inhibitors of T. cruzi proliferation; inhibition, % at 2.09 µM; T. cruzi beta-gal in NIH3T3, GalScreen luminescence, 90 h; shares compounds with T cruzi growth-1; hit rate 21% among 5,600;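 active = mean inhibition above about 95%, with at least 55% of replicates also reaching it, limit read from the data; inconclusive = meets just one of the two conditions; inactive = meets neither condition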;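 note: plate controls were neutral control median for no effect and positive control median for full effect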
NIH3T3 tox: kills mouse NIH/3T3 fibroblasts | shares compounds with T cruzi growth-1 | NIH/3T3 viability, CellTiter-Glo ATP luminescence, 90 h | cytotoxicity (signal decrease), % at 8.35 µM | hit rate 14% among 5,600;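 active = mean signal decrease across replicates above about 35% based on untreated-well scatter, with enough replicates individually passing, limit read from the data; inconclusive = no rule stated though some were filed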;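 note: 0% = median of neutral control wells and 100% = median of positive control wells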
3T3 cytotox 2: cytotoxicity in mouse NIH/3T3 fibroblasts. shares compounds with T cruzi growth-1. NIH/3T3 viability, CellTiter-Glo ATP luminescence, 90 h. inhibition, % at 24.9 µM. hit rate 56% among 5,600. AID 651744;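 active = mean loss of cell viability signal at or above a set limit, and enough replicates individually reaching it; inconclusive = meets only the mean limit or only the replicate share; inactive = meets neither condition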;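 note: 0% = median of neutral control wells and 100% = median of positive control wells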
* marks the source's active call; other numbers are inactive results.

How did COC(=O)c1sc(N2C(=O)C(=O)C(C(=O)c3ccc(OC)c(C)c3)C2c2ccco2)nc1C (stereo not given) do in these assays?
IDH1 R132H inh: 0

How did C[C@@H]1CN([C@@H](C)CO)C(=O)c2cccc(NC(=O)Nc3ccc(C(F)(F)F)cc3)c2O[C@@H]1CN(C)Cc1ccc(-c2ccccc2)cc1 do in these assays?
T cruzi growth-1: inconclusive; Pf Dd2 inh: -79; GASC1 inh: -2; T cruzi growth-2: 93; T cruzi growth-3: 114*; NIH3T3 tox: 92*; 3T3 cytotox 2: 104*

Results for C/C=C/c1ccc2c(c1)O[C@@H](CN(C)Cc1ccccc1F)[C@@H](C)CN([C@@H](C)CO)S2(=O)=O ?
T cruzi growth-1: 8; IDH1 R132H inh: -2; Pf Dd2 inh: 28; GASC1 inh: 0

Results for OC[C@@H]1[C@H](c2ccc(-c3ccccc3F)cc2)[C@@H]2CN(Cc3ccncc3)CCCCN12 ?
T cruzi growth-1: inconclusive; Pf Dd2 inh: 12; GASC1 inh: 4; T cruzi growth-2: 107*; T cruzi growth-3: 26; NIH3T3 tox: 15; 3T3 cytotox 2: 90*

How did CC(C)C#Cc1ccc2c(c1)O[C@@H](CN(C)C(=O)C1CCCCC1)[C@@H](C)CN([C@@H](C)CO)S2(=O)=O do in these assays?
T cruzi growth-1: inconclusive; Pf Dd2 inh: -30; GASC1 inh: 0; T cruzi growth-2: 102*; T cruzi growth-3: 83; NIH3T3 tox: 17; 3T3 cytotox 2: 107*

Results for CC(C)NC(=O)N1[C@H](C#N)[C@@H](c2ccc(C#CC3CCCC3)cc2)[C@@H]1CO ?
T cruzi growth-1: 99*; Pf Dd2 inh: -44; GASC1 inh: -2; T cruzi growth-2: 106*; T cruzi growth-3: 70; NIH3T3 tox: 7; 3T3 cytotox 2: -21

Results for COc1ccc(NC(=O)Nc2ccc3c(c2)C(=O)N([C@H](C)CO)C[C@H](C)[C@H](CN(C)Cc2ccc(-c4ccccc4)cc2)O3)cc1 ?
T cruzi growth-1: inconclusive; IDH1 R132H inh: 3; Pf Dd2 inh: 13; GASC1 inh: -1; T cruzi growth-2: 100*; T cruzi growth-3: 22; NIH3T3 tox: -6; 3T3 cytotox 2: 19

Results for COc1ccc(NC(=O)C2CC=CCC2C(=O)Nc2ccccc2Cl)cc1 (stereo not given) ?
IDH1 R132H inh: 0

How did CCCC#Cc1ccc([C@H]2[C@@H](C#N)N(C(=O)C3CCC3)[C@H]2CO)cc1 do in these assays?
T cruzi growth-1: 93; Pf Dd2 inh: -55; GASC1 inh: 0

What do the screens show for `CC(C)CC#Cc1ccc2c(c1)O[C@H](CN(C)C(=O)c1cccc(F)c1)[C@H](C)CN([C@H](C)CO)S2(=O)=O`?
T cruzi growth-1: 126*; IDH1 R132H inh: -4; Pf Dd2 inh: -47; GASC1 inh: 0; T cruzi growth-2: 104*; T cruzi growth-3: 108*; NIH3T3 tox: 29; 3T3 cytotox 2: 104*

How did COc1cccc(-c2ccc3c(c2)[C@H]2[C@H](CCN2S(=O)(=O)c2ccccc2OC)[C@H](CO)N3)c1 do in these assays?
T cruzi growth-1: inconclusive; Pf Dd2 inh: -42; GASC1 inh: 1; T cruzi growth-2: 102*; T cruzi growth-3: 91; NIH3T3 tox: -9; 3T3 cytotox 2: -36

Results for C/C=C/c1ccc2c(c1)O[C@H](CN(C)C(=O)Nc1ccc(F)cc1)[C@H](C)CN([C@H](C)CO)S2(=O)=O ?
T cruzi growth-1: 65; IDH1 R132H inh: 0; Pf Dd2 inh: -12; GASC1 inh: -2

What do the screens show for `CO[C@@H]1CN(C)C(=O)c2ccc(NC(=O)c3cnccn3)cc2OC[C@@H](C)N(CC2CC2)C[C@@H]1C`?
Pf Dd2 inh: 11; GASC1 inh: 0

What do the screens show for `CCNC(=O)C[C@@H]1CC[C@@H]2[C@H](COc3ccc(NC(=O)Nc4ccccc4Cl)cc3C(=O)N2C)O1`?
T cruzi growth-1: -20; Pf Dd2 inh: -12; GASC1 inh: 0

What do the screens show for `C=C(C)[C@@H]1CC=C(/C=N/NC(=O)c2ccccc2O)CC1`?
IDH1 R132H inh: 0

How did C[C@@H]1CCCCO[C@H](CN(C)C)[C@H](C)CN([C@H](C)CO)C(=O)c2cc(NC(=O)CCCN(C)C)ccc2O1 do in these assays?
T cruzi growth-1: -11; IDH1 R132H inh: 8; Pf Dd2 inh: 41; GASC1 inh: 3

What do the screens show for `Cc1ccccc1N(CC(=O)Nc1cccc2ccccc12)S(C)(=O)=O`?
IDH1 R132H inh: 0

How did COCC#Cc1ccc([C@@H]2[C@@H](CO)N3CCCCN(C(=O)CN(C)C)C[C@H]23)cc1 do in these assays?
T cruzi growth-1: 106*; Pf Dd2 inh: 15; GASC1 inh: -1; T cruzi growth-2: 76; T cruzi growth-3: -17; NIH3T3 tox: -6; 3T3 cytotox 2: 2

How did C[C@H]1CN([C@@H](C)CO)S(=O)(=O)c2ccc(Br)cc2O[C@@H]1CN(C)Cc1cccc(F)c1 do in these assays?
T cruzi growth-1: inconclusive; Pf Dd2 inh: -30; GASC1 inh: 3; T cruzi growth-2: 99*; T cruzi growth-3: 65; NIH3T3 tox: 32; 3T3 cytotox 2: 103*

Results for COCC(=O)N(C)C[C@H]1[C@H](c2ccc(-c3cccnc3)cc2)[C@H](CO)N1C(C)=O ?
T cruzi growth-1: 101*; Pf Dd2 inh: 24; GASC1 inh: -1; T cruzi growth-2: 7; T cruzi growth-3: 0; NIH3T3 tox: -26; 3T3 cytotox 2: -13

Results for COc1ccc(NC(=O)N(C)C[C@H]2Oc3ccc(NS(=O)(=O)c4cn(C)cn4)cc3CC(=O)N([C@H](C)CO)C[C@@H]2C)cc1 ?
T cruzi growth-1: 50; IDH1 R132H inh: 0; Pf Dd2 inh: 8; GASC1 inh: -1

What do the screens show for `C/C=C/c1ccc([C@@H]2[C@H](CO)N(Cc3ccccn3)[C@H]2CNC(C)=O)cc1`?
T cruzi growth-1: 98*; Pf Dd2 inh: 3; GASC1 inh: 3; T cruzi growth-2: -17; T cruzi growth-3: -13; NIH3T3 tox: 0; 3T3 cytotox 2: 9
